RGS4 inh: RGS4 inhibitors, primary screen, cell-based, HEK293 M3R inducible RGS4, calcium flux | Regulator of G-protein signaling 4 (Homo sapiens), P49798 | Fluo-4 calcium flux; hits give high values; triggered by carbachol at its EC20 | B-score at 10 µM | 310,000 compounds, 0.45% hits;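 active = B-score, a plate-corrected calcium signal, over three deviations above library mean, with baseline fluorescence within five deviations of library mean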;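 also: RGS4 expression induced by doxycycline in cells with stable M3 receptor; B-score is computed from the integrated fluorescence ratio over baseline after carbachol; higher B-score means a larger calcium signal and so more RGS4 inhibition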
Target sequence (P49798 whole entry, looked up): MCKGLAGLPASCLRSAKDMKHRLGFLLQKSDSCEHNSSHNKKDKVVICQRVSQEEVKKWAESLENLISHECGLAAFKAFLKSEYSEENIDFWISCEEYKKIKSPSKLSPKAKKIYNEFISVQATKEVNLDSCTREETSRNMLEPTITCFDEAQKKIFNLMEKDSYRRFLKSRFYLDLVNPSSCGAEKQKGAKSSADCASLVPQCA
PHOSPHO1 inh: PubChem AID 1565 | Phosphoethanolamine/phosphocholine phosphatase (Homo sapiens), Q8TCT1 | recombinant PHOSPHO1, absorbance phosphatase assay | inhibition, % at 13.3 µM | 290,000 compounds, 1.1% hits; in the data active = inhibition above about 60%
MrgX1 PAM: positive allosteric modulators of MrgX1, primary screen, HEK293 cells, Fluo-4 calcium flux | 310,000 compounds, 0.63% hits | FDSS; hits give high values | Mas-related G-protein coupled receptor member X1 (Homo sapiens), Q96LB2 | B-score at 10 µM;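 active = plate-corrected calcium response at least 3 library SD above typical, normal starting fluorescence, not activating the receptor alone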;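 also: compound read alongside a low EC10 to EC30 dose of BAM8-22 agonist; peak minus trough fluorescence over baseline measured at the second addition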
Target sequence (Q96LB2 whole entry, looked up): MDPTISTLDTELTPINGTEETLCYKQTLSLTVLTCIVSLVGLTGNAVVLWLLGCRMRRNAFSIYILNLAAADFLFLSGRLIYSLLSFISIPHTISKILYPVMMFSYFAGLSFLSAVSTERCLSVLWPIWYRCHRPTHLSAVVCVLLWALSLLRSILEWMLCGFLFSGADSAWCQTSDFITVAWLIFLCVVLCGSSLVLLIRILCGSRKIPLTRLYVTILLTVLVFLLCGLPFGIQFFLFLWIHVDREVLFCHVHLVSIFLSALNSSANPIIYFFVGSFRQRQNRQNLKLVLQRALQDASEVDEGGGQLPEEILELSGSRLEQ
RGS4 act: RGS4 potentiators or activators, primary screen, cell-based, HEK293 M3R inducible RGS4, calcium flux. carbachol calcium flux Fluo4; hits give low values. B-score at 10 µM. 310,000 compounds, 0.92% hits;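 active = B-score of the integrated calcium signal more than 4 SD below the library mean, with starting fluorescence not abnormally high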;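 also: negative B-score means reduced calcium response which marks RGS4 activation or potentiation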
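Detection: kinetic calcium fluorescence imaging with Fluo4-AM dye, 2 µM / Material: HEK293 cells with stable M3R and inducible RGS4 / Schedule: recording 10 s baseline at 1 Hz, 100 s post-agonist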
MrgX1 antag: antagonists of human MrgX1 receptor, primary screen, HEK293 cells, Fluo-4 calcium flux; 310,000 compounds, 1.3% hits; Mas-related G-protein coupled receptor member X1 (Homo sapiens), Q96LB2; B-score at 10 µM; BAM8-22 antagonism; hits give low values;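 active = calcium-response B-score plate-corrected more than 3 library SD below zero, starting fluorescence within 5 deviations, no agonist response on first addition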;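 also: peak minus trough fluorescence over baseline after final BAM8-22 challenge near maximal dose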
MrgX1 ag: agonists of human MrgX1 receptor, primary screen, HEK293 cells, Fluo-4 calcium flux; Fluo-4 calcium fluorescence, agonist mode; hits give high values; 310,000 compounds, 0.44% hits; B-score at 10 µM; Mas-related G-protein coupled receptor member X1 (Homo sapiens), Q96LB2; AID 588627, 2011;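 active = calcium response B-score plate-corrected fluorescence ratio at least 3 library SD, with starting fluorescence B-score inside 5 SD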
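times = overnight plating, then 30 min 37 °C plus 30 min room-temperature dye loading | assay system = stable human MrgX1 HEK293 cell line | input = fifteen thousand cells per well | signal = kinetic calcium dye fluorescence, Fluo-4 NW | dosing = compound delivered in addition one of three | read-out = B-scored fluorescence response ratio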
MrgX1 antag conf: MrgX1 receptor antagonists, duplicate retest, confirmation, HEK293 cells, Fluo-4 calcium flux; shares compounds with MrgX1 antag; BAM8-22 calcium flux; hits give low values; remaining BAM8-22 calcium response % of control (hits give low values), % at 10 µM; 2,300 compounds, 19% hits;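 active = remaining agonist calcium response no higher than 100% minus 3 SD of agonist-only control wells, with starting fluorescence near control levels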;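 also: agonist BAM8-22 given at a near maximal EC90 to ECmax level; peak minus minimum fluorescence divided by baseline after agonist addition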
HEK293 Ca flux: nonspecific calcium signal in parental HEK293, confirmation, counter-screen for MrgX1 antagonist project, parental HEK293 cells, Fluo-4 calcium flux | fluorescence ratio F(max-min)/F0 at 10 µM | Fluo-4 calcium fluorescence, FDSS | shares compounds with MrgX1 antag | AID 624111, 2012 | 4,000 compounds, 2% hits;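 active = duplicate-averaged calcium fluorescence ratio at least three times the standard deviation of buffer wells, a nonspecific response in parental cells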
HEK293 Ca counter: calcium response in parental HEK293 cells, primary screen, counter-screen for MrgX1 allosteric activator project, cell-based, Fluo-4 calcium flux, duplicate | shares compounds with MrgX1 antag | Fluo-4 fluorescence ratio; hits give high values | fluorescence ratio F(max-min)/F0 at 10 µM | 4,000 compounds, 0.4% hits | AID 624114, 2012;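 active = calcium fluorescence ratio, averaged over duplicates, at least 3 SD of the buffer-well ratio, meaning a nonspecific response in receptor-free cells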;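 also: untransfected parental HEK293 lacking MrgX1 used as counterscreen for MrgX1 allosteric activators; fluorescence change taken during the second addition on a kinetic imager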
HEK293 Ca cntr2: calcium response in parental HEK293 cells, primary screen, counter-screen for MrgX1 agonist project, cell-based, Fluo-4 calcium flux, duplicate, agonist mode; shares compounds with MrgX1 antag; Fluo-4 calcium fluorescence (FDSS); hits give high values; fluorescence ratio F(max-min)/F0 at 10 µM; 4,000 compounds, 8.7% hits; AID 624115, 2012;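 active = calcium fluorescence ratio at least three times the spread of buffer wells, meaning a non-specific response in parental cells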
* marks the source's active call; other numbers are inactive results; i = inactive; . = not tested or not shown. Sampled rows, rich in hits. Any-hit rate of the full collection: about 4.5%.

SMILES	RGS4 inh	PHOSPHO1 inh	MrgX1 PAM	RGS4 act	MrgX1 antag	MrgX1 ag	MrgX1 antag conf	HEK293 Ca flux	HEK293 Ca counter	HEK293 Ca cntr2
Oc1ccc(Cl)cc1C(C#Cc1ccccc1)N1CCOCC1 (stereo not drawn)	i	0	i	i	i	i	.	.	.	.
C[C@H](NC(=O)c1[nH]cnc1C(=O)Nc1ccc(CNC(=O)OC(C)(C)C)cc1)C(=O)OC(C)(C)C	i	34	i	i	i	i	.	.	.	.
O=C(CSc1nnc(CNC(=O)c2ccccc2)o1)Nc1ccc2c(c1)OCCO2	i	17	i	i	-5.6*	i	i	i	i	i
Cc1cc(NC(=O)C(=O)NCCN2CCN(S(C)(=O)=O)CC2)ccc1Br	i	50	i	i	i	i	.	.	.	.
O=C1COc2ccccc2N1Cc1ccc(Cl)cc1	i	30	i	i	i	i	.	.	.	.
COc1cc(NC(=O)c2cccs2)c(C(=O)OCC(=O)NC(=O)NC(C)(C)C)cc1OC	i	-5	i	i	-4.6*	i	81%*	i	i	i
COc1ccc(N(CC(=O)O)S(=O)(=O)c2cccnc2)cc1	i	7	i	i	-6.8*	i	i	i	i	i
Cc1c(N2C(=O)CSC2c2ccco2)c(=O)n(-c2ccccc2)n1C (stereo not drawn)	i	20	i	i	i	i	.	.	.	.
Cc1cc2c(C)nc3ccccc3c2o1	i	20	i	i	-4.7*	i	i	i	i	i
COC(=O)C1=C(C)NC(=O)C1(Nc1ccc(Cl)cn1)C(F)(F)F (stereo not drawn)	i	0	i	i	-4.6*	i	i	i	i	i
Cc1ccc(CNC(=O)c2ccc([N+](=O)[O-])o2)cc1	i	14	i	i	i	i	.	.	.	.
Cc1ccc(N=Cc2cc3c(cc2O)OC(N)=C(C#N)C3c2ccccc2)cc1 (stereo not drawn)	i	-3	i	i	-9.8*	i	80%*	i	i	i
CCOC(=O)N1CCN(S(=O)(=O)N2CCCC(C(=O)NCc3cccc(OC)c3)C2)CC1 (stereo not drawn)	i	23	i	i	i	i	.	.	.	.
N#Cc1c(N)nc2c(c1-c1ccccc1)CCC2	i	6	i	i	i	i	.	.	.	.
COC(=O)c1c(NC(=O)CSc2ccccc2N)sc(C)c1C	i	-23	i	i	-4.7*	i	i	i	i	i
O=C(NCCc1ccccc1)C(NS(=O)(=O)c1cccc2nsnc12)c1ccccc1 (stereo not drawn)	i	0	i	i	-4.7*	i	i	i	i	i

Source: PubChem
